The results in this text go back to ChEMBL document CHEMBL1687802, “An RpoB mutation confers dual heteroresistance to daptomycin and vancomycin in Staphylococcus aureus” (2010).

Molecules are shown by their SMILES. Values after ≈ are worked out from the molar mass of the structure shown.

Assay [1] relates to Staphylococcus aureus. The experiment in a line: Antimicrobial activity against methicillin-resistant Staphylococcus aureus N315deltaIP after 24 hrs by Etest method. In kind it is functional. A digest of the protocol:
(§1)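 Etest MICs (daptomycin, vancomycin, oxacillin, rifampin) on Mueller-Hinton agar, with the daptomycin medium supplemented with 50 mg/liter Ca2+. Plates were swabbed from a 0.5 McFarland suspension, strips were applied 10 min later, and plates were read after 24 h at 37°C. Strains were pKOR1 allelic-replacement mutants or revertants of N315ΔIP (mecI-inactivated, beta-lactamase plasmid cured) or 10*3d1, grown in BHI broth at 37°C.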

The subject of assay [2] is Staphylococcus aureus. Kind of assay: Antimicrobial activity against methicillin-resistant Staphylococcus aureus N315deltaIP harboring rpoB A621E mutant gene after 24 hrs by Etest method. The assay is classed as functional. An outline of the steps:
as §1

Assay [3] relates to Staphylococcus aureus. Kind of assay: Antimicrobial activity against methicillin-resistant Staphylococcus aureus N315deltaIP harboring hypothetical protein SA1826 14A mutant after 24 hrs by Etest method. The assay is classed as functional. An outline of the steps:
as §1

Assay [4] has as its system Staphylococcus aureus. The experiment in a line: Antimicrobial activity against methicillin-resistant Staphylococcus aureus N315deltaIP harboring hypothetical protein SA1826 14E mutant gene after 24 hrs by Etest method. In kind it is functional. A digest of the protocol:
as §1

Assay [5] has as its system Staphylococcus aureus. Kind of assay: Antimicrobial activity against methicillin-resistant Staphylococcus aureus 10*3d1 harboring hypothetical protein SA1826 14A mutant gene after 24 hrs by Etest method. The assay is classed as functional. Particulars: 10*3d1, 24 h. An outline of the steps:
as §1

Assay [6] relates to Staphylococcus aureus. Kind of assay: Antimicrobial activity against methicillin-resistant Staphylococcus aureus 10*3d1 harboring hypothetical protein SA1826 14E mutant gene after 24 hrs by Etest method. As to conditions: 10*3d1, 24 h. In kind it is functional. An outline of the steps: as §1
The subject of assay [7] is Staphylococcus aureus. Kind of assay: Antimicrobial activity against methicillin-resistant Staphylococcus aureus 10*3d1 harboring hypothetical protein SA1826 14A mutant and rpoB 621A mutant after 24 hrs by Etest method. The assay is classed as functional. Particulars: 10*3d1, 24 h. A digest of the protocol:
as §1

The test system of assay [8] is Staphylococcus aureus. Kind of assay: Antimicrobial activity against methicillin-resistant Staphylococcus aureus 10*3d1 harboring hypothetical protein SA1826 14A(-) and rpoB 621E mutant gene after 24 hrs by Etest method. In kind it is functional. As to conditions: 10*3d1, 24 h. An outline of the steps: as §1
The test system of assay [9] is Staphylococcus aureus. The experiment in a line: Antimicrobial activity against vancomycin-intermediate Staphylococcus aureus MU50 by Etest method. In kind it is functional.
In assay [10] the test system is Staphylococcus aureus. Kind of assay: Antimicrobial activity against vancomycin-intermediate Staphylococcus aureus MI by Etest method. The assay is classed as functional.
In assay [11] the test system is Staphylococcus aureus. The experiment in a line: Antimicrobial activity against vancomycin-intermediate Staphylococcus aureus MU50-PR selected at 4 mg/L of vancomycin by Etest method. In kind it is functional.
Assay [12] concerns Staphylococcus aureus. Kind of assay: Antimicrobial activity against vancomycin-intermediate Staphylococcus aureus MI-PR selected at 4 mg/L of vancomycin by Etest method. The assay is classed as functional.
Assay [13] deals with Staphylococcus aureus. Kind of assay: Antimicrobial activity against vancomycin-susceptible Staphylococcus aureus MI-P84 by Etest method.
In assay [14] the test system is Staphylococcus aureus. Kind of assay: Antimicrobial activity against vancomycin-susceptible Staphylococcus aureus MU50-P35 by Etest method.
Assay [15] has as its system Staphylococcus aureus. The experiment in a line: Antimicrobial activity against methicillin-resistant Staphylococcus aureus 10*3d1 harboring rpoB 621E mutation after 24 hrs by Etest method. As to conditions: 10*3d1, 24 h.
The subject of assay [16] is Staphylococcus aureus. The experiment in a line: Antimicrobial activity against methicillin-resistant Staphylococcus aureus N315deltaIP harboring rpoB 621A mutant after 24 hrs by Etest method.
For assay [17], the system named is Staphylococcus aureus. Kind of assay: Antimicrobial activity against vancomycin-intermediate Staphylococcus aureus MU50-P35 selected at 4 mg/L of compound by Etest method.
In assay [18] the test system is Staphylococcus aureus. Kind of assay: Antimicrobial activity against vancomycin-intermediate Staphylococcus aureus MU50-PR selected at 4 mg/L of compound by Etest method.
Assay [19] has as its system Staphylococcus aureus. Kind of assay: Antimicrobial activity against vancomycin-intermediate Staphylococcus aureus MI-P84 selected at 4 mg/L of compound by Etest method.
In assay [20] the test system is Staphylococcus aureus. The experiment in a line: Antimicrobial activity against vancomycin-intermediate Staphylococcus aureus MI-PR selected at 4 mg/L of compound by Etest method.

In the case of `CCCCCCCCCC(=O)N[C@@H](Cc1c[nH]c2ccccc12)C(=O)N[C@H](CC(N)=O)C(=O)N[C@@H](CC(=O)O)C(=O)N[C@@H]1C(=O)NCC(=O)N[C@@H](CCCN)C(=O)N[C@@H](CC(=O)O)C(=O)N[C@H](C)C(=O)N[C@@H](CC(=O)O)C(=O)NCC(=O)N[C@H](CO)C(=O)N[C@@H]([C@H](C)CC(=O)O)C(=O)N[C@@H](CC(=O)c2ccccc2N)C(=O)O[C@@H]1C`, the MIC against Staphylococcus aureus [1] turned out to be 0.38 µg/mL (≈ 0.234 µM); with Staphylococcus aureus [2], 1.5 µg/mL (≈ 0.926 µM); against Staphylococcus aureus [3] it was 0.25 µg/mL (≈ 0.154 µM); with Staphylococcus aureus [4], 0.25 µg/mL (≈ 0.154 µM); in the assay with Staphylococcus aureus [5] it was 1.5 µg/mL (≈ 0.926 µM); against Staphylococcus aureus [6], 1.5 µg/mL (≈ 0.926 µM). In addition, the MIC is 0.25 µg/mL (≈ 0.154 µM) with Staphylococcus aureus [7]; 1.5 µg/mL (≈ 0.926 µM) against Staphylococcus aureus [8]; 2 µg/mL (≈ 1.23 µM) in the assay with Staphylococcus aureus [9]; 2 µg/mL (≈ 1.23 µM) against Staphylococcus aureus [10]; 2 µg/mL (≈ 1.23 µM) with Staphylococcus aureus [11]; 2 µg/mL (≈ 1.23 µM) in the assay on Staphylococcus aureus [12]. Further, the MIC against Staphylococcus aureus [13] stood at 0.5 µg/mL (≈ 0.309 µM); against Staphylococcus aureus [14] it was 0.5 µg/mL (≈ 0.309 µM); with Staphylococcus aureus [15], 2 µg/mL (≈ 1.23 µM); against Staphylococcus aureus [16], 0.25 µg/mL (≈ 0.154 µM).

As for `Cc1onc(-c2ccccc2)c1C(=O)N[C@@H]1C(=O)N2[C@@H]1SC(C)(C)[C@@H]2C(=O)O` [OXACILLIN], the minimal inhibitory concentration (MIC) was 48 µg/mL (≈ 120 µM) with Staphylococcus aureus [1]; greater than 256 µg/mL against Staphylococcus aureus [2]; greater than 256 µg/mL with Staphylococcus aureus [3]; greater than 256 µg/mL against Staphylococcus aureus [4]; greater than 256 µg/mL against Staphylococcus aureus [5]; greater than 256 µg/mL in the assay with Staphylococcus aureus [6]. Also, the MIC against Staphylococcus aureus [7], in the assay with Staphylococcus aureus [8], against Staphylococcus aureus [15] and in the assay on Staphylococcus aureus [16] was greater than 256 µg/mL throughout.

For the molecule `CO[C@H]1/C=C/O[C@@]2(C)Oc3c(C)c(O)c4c(O)c(c(/C=N/N5CCN(C)CC5)c(O)c4c3C2=O)NC(=O)/C(C)=C\C=C\[C@H](C)[C@H](O)[C@@H](C)[C@@H](O)[C@@H](C)[C@H](OC(C)=O)[C@@H]1C` [RIFAMPIN], the minimum inhibitory concentration (MIC) in the assay on Staphylococcus aureus [1], in the assay on Staphylococcus aureus [2], in the assay with Staphylococcus aureus [3], in the assay with Staphylococcus aureus [4], against Staphylococcus aureus [5] and in the assay on Staphylococcus aureus [6] was 0.006 µg/mL (≈ 0.00729 µM) in each case. Further, the MIC with Staphylococcus aureus [7], in the assay with Staphylococcus aureus [8], against Staphylococcus aureus [15] and in the assay on Staphylococcus aureus [16] was 0.006 µg/mL (≈ 0.00729 µM) each time.

For the molecule `CN[C@H](CC(C)C)C(=O)N[C@H]1C(=O)N[C@@H](CC(N)=O)C(=O)N[C@H]2C(=O)N[C@H]3C(=O)N[C@H](C(=O)N[C@H](C(=O)O)c4cc(O)cc(O)c4-c4cc3ccc4O)[C@H](O)c3ccc(c(Cl)c3)Oc3cc2cc(c3O[C@@H]2O[C@H](CO)[C@@H](O)[C@H](O)[C@H]2O[C@H]2C[C@](C)(N)[C@H](O)[C@H](C)O2)Oc2ccc(cc2Cl)[C@H]1O` [VANCOMYCIN], the MIC in the assay on Staphylococcus aureus [1] amounted to 0.5 µg/mL (≈ 0.345 µM); in the assay on Staphylococcus aureus [2] it was 3 µg/mL (≈ 2.07 µM); with Staphylococcus aureus [3] it was 0.5 µg/mL (≈ 0.345 µM); against Staphylococcus aureus [4] it was 0.5 µg/mL (≈ 0.345 µM); against Staphylococcus aureus [5] it was 3 µg/mL (≈ 2.07 µM); in the assay with Staphylococcus aureus [6], 3 µg/mL (≈ 2.07 µM). The minimal inhibitory concentration (MIC) in the assay on Staphylococcus aureus [7] came to 0.75 µg/mL (≈ 0.518 µM); in the assay with Staphylococcus aureus [8], 3 µg/mL (≈ 2.07 µM); in the assay on Staphylococcus aureus [9], 6 µg/mL (≈ 4.14 µM); in the assay on Staphylococcus aureus [17] it was 2 µg/mL (≈ 1.38 µM); against Staphylococcus aureus [18], 6 µg/mL (≈ 4.14 µM); against Staphylococcus aureus [10] it was 7 µg/mL (≈ 4.83 µM). Besides, the MIC was found to be 1 µg/mL (≈ 0.69 µM) with Staphylococcus aureus [19], 6 µg/mL (≈ 4.14 µM) against Staphylococcus aureus [20], 3 µg/mL (≈ 2.07 µM) against Staphylococcus aureus [15] and 0.25 µg/mL (≈ 0.173 µM) against Staphylococcus aureus [16].
